Results from ChEMBL document CHEMBL4732105, “First orally bioavailable prodrug of proteolysis targeting chimera (PROTAC) degrades cyclin-dependent kinases 2/4/6 in vivo” (Eur J Med Chem, 2021).
The source made the active and inactive calls. No cut-off for these calls is given here.

Assays:
A-375 [1] = test: Induction of cell cycle arrest in human A-375 cells assessed as accumulation at G2 phase at 250 uM incubated for 48 hrs by propidium iodide staining based flow cytometry (reference value: 12.42%); type: functional
Method in brief: (§1)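 Tumor cells incubated 48 h in complete medium with compound or DMSO at various concentrations, stained with propidium iodide, and DNA content read by flow cytometry. G0/G1, S and G2/M fractions reported; mean ± SD, n = 3, Student's t-test.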

A-375 [2] = test: Induction of apoptosis in human A-375 cells assessed as late apoptotic cells at 500 nM incubated for 48 hrs by Annexin V-FITC/PI staining based flow cytometry (reference value: 3.28%); type: functional
[3] = target: Protein cereblon/Cyclin-dependent kinase 2 (Mus musculus) (UniProt P97377+Q8C7D2); test: Protac activity at CRBN/CDK2 in mouse B16F10 cells assessed as induction of CDK2 protein degradation at 100 nM for 6 hrsin presence of Ribociclib by Western blot analysis; type: cell-based; conditions: B16-F10, time 6.0 hrs
Protein cereblon/Cyclin-dependent kinase 2 (Mus musculus), sequence (Q8C7D2 whole entry, looked up, other chains not shown): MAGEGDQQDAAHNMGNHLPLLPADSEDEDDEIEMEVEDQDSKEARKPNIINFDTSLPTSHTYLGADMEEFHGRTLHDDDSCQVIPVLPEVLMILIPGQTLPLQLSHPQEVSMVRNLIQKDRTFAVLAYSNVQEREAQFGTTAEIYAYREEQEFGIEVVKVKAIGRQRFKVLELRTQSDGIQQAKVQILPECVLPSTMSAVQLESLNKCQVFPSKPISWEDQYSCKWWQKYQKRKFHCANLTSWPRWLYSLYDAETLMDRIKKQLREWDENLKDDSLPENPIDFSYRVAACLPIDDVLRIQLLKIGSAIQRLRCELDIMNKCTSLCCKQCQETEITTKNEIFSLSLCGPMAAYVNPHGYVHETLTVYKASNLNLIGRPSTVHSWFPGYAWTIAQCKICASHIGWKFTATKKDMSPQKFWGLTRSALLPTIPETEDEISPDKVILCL

A-375 [4] = test: Induction of apoptosis in human A-375 cells assessed as necrotic cells at 1000 nM incubated for 48 hrs by Annexin V-FITC/PI staining based flow cytometry (reference value: 0.602%); type: functional
B16-F10 [5] = test: Induction of apoptosis in mouse B16F10 cells assessed as increase in cleaved PARP level incubated for 48 hrs by Western blot analysis; type: functional, cell-based; conditions: dose nM <=1000, time 48.0 hrs
Method in brief: (§2)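 A375 and B16F10 cells incubated with compound for 48 h. Cleaved caspase-3, cleaved PARP, total P53, Bcl-2 and Bax measured by western blot.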

A-375 [6] = test: Induction of apoptosis in human A-375 cells assessed as increase in P-53 level upto 2000 nM incubated for 48 hrs by Western blot analysis; type: functional, cell-based; conditions: dose nM <=2000, time 48.0 hrs; method in brief: as §2
B16-F10 [7] = test: Induction of apoptosis in mouse B16F10 cells assessed as increase in P-53 level upto 1000 nM incubated for 48 hrs by Western blot analysis; type: functional, cell-based; conditions: dose nM <=1000, time 48.0 hrs; method in brief: as §2
[8] = Cmax in Sprague-Dawley rat at 10 mg/kg, iv; type: ADME, organism-based; parameters: route intravenous, dose 10 mg/kg; conditions: in vivo
[9] = target: T1, Protein cereblon/Cyclin-dependent kinase 4 (Homo sapiens) (UniProt P11802+Q96SW2); test: Protac activity at CRBN/CDK4 in human A-375 cells assessed as induction of CDK4 protein degradation after 12 hrs by Western blot analysis; type: cell-based; conditions: dose 62.5-1000 nM
T1 sequence (P11802 2-303 limits assumed): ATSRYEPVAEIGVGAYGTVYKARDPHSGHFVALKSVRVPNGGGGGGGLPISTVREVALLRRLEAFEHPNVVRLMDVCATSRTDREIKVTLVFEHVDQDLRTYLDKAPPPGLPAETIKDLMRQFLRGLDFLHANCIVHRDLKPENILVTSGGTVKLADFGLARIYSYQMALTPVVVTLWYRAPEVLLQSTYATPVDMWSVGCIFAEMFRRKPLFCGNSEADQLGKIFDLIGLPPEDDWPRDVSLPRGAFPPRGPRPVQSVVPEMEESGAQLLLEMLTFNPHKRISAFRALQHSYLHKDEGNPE
T1 sequence (Q96SW2 whole entry partner): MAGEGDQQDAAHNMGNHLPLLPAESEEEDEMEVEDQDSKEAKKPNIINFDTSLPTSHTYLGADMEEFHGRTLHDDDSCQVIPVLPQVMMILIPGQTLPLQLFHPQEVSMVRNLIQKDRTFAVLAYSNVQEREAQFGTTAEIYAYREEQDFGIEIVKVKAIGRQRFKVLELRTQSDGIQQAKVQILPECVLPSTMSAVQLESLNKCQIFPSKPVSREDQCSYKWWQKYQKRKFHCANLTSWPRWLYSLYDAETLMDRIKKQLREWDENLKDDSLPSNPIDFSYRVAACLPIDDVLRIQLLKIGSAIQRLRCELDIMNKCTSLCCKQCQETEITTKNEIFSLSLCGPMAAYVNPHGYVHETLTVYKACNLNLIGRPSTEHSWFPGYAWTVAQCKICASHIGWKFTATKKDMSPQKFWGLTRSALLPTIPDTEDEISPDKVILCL
Method in brief: (§3)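 B16F10 and A375 cells treated with DMSO or serial dilutions of compound for 12 h (concentration series), or for the indicated times (time course). CDK2, CDK4 and CDK6 protein levels determined by western blot.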

[10] = target: Protein cereblon/Cyclin-dependent kinase 6 (Homo sapiens) (UniProt Q00534+Q96SW2); test: Protac activity at CRBN/CDK6 in human A-375 cells assessed as induction of CDK6 protein degradation after 12 hrs by Western blot analysis; type: cell-based; conditions: dose 62.5-1000 nM; method in brief: as §3
Protein cereblon/Cyclin-dependent kinase 6 (Homo sapiens), sequence (Q00534 whole entry, looked up): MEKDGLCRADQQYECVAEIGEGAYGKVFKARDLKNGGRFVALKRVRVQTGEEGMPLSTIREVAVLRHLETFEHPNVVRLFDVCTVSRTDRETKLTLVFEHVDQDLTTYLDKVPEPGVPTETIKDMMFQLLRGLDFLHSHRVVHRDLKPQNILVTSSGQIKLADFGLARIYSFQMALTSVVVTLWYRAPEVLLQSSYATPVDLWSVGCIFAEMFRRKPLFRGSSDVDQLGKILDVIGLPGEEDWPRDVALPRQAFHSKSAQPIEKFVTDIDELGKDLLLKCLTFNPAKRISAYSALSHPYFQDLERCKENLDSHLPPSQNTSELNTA
Protein cereblon/Cyclin-dependent kinase 6 (Homo sapiens), sequence (Q96SW2 whole entry, looked up): as the sequence (Q96SW2 whole entry partner) above

[11] = target: Protein cereblon/Cyclin-dependent kinase 2 (Homo sapiens) (UniProt P24941+Q96SW2); test: Protac activity at CRBN/CDK2 in human A-375 cells assessed as induction of CDK2 protein degradation after 12 hrs by Western blot analysis; type: cell-based; conditions: dose 62.5-1000 nM; method in brief: as §3
[12] = target: T1, Protein cereblon/Cyclin-dependent kinase 4 (Homo sapiens); test: Protac activity at CRBN/CDK4 in human A-375 cells assessed as induction of CDK4 protein degradation at 1000 nM by Western blot analysis; type: cell-based; conditions: time hrs <=12, TDE = time-dependent effect; method in brief: as §3
B16-F10 [13] = test: Induction of apoptosis in mouse B16F10 cells assessed as late apoptotic cells at 500 nM incubated for 48 hrs by Annexin V-FITC/PI staining based flow cytometry (reference value: 0.551%); type: functional
A-375 [14] = test: Induction of cell cycle arrest in human A-375 cells assessed as accumulation at G1 phase at 250 uM incubated for 48 hrs by propidium iodide staining based flow cytometry (reference value: 58.26%); type: functional; method in brief: as §1
B16-F10 [15] = test: Induction of cell cycle arrest in mouse B16-F10 cells assessed as accumulation at G1 phase at 50 uM incubated for 48 hrs by propidium iodide staining based flow cytometry (reference value: 52.59%); type: functional
A-375 [16] = test: Induction of apoptosis in human A-375 cells assessed as viable cells at 1000 nM incubated for 48 hrs by Annexin V-FITC/PI staining based flow cytometry (reference value: 93.3%); type: functional; conditions: read-out: Activity
[17] = target: T2, Protein cereblon/Cyclin-dependent kinase 6 (Mus musculus) (UniProt Q8C7D2+Q64261); test: Protac activity at CRBN/CDK6 in mouse B16F10 cells assessed as induction of CDK6 protein degradation after 12 hrs by Western blot analysis; type: cell-based; conditions: B16-F10, dose 62.5-1000 nM; method in brief: as §3
T2 sequence (Q64261 whole entry, looked up): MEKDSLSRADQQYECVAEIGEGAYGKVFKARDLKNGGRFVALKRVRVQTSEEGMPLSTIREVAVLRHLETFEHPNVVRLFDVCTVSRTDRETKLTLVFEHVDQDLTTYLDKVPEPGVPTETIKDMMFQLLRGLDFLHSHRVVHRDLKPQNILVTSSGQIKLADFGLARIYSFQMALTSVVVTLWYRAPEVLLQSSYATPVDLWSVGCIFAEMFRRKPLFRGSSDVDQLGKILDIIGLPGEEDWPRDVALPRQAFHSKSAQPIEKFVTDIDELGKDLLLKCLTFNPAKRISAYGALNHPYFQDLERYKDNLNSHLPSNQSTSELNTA
T2 sequence (Q8C7D2 whole entry, looked up): as the sequence (Q8C7D2 whole entry, looked up, other chains not shown) above

B16-F10 [18] = test: Induction of apoptosis in mouse B16F10 cells assessed as necrotic cells at 500 nM incubated for 48 hrs by Annexin V-FITC/PI staining based flow cytometry (reference value: 0.21%); type: functional
B16-F10 [19] = test: Induction of apoptosis in mouse B16F10 cells assessed as viable cells at 125 nM incubated for 48 hrs by Annexin V-FITC/PI staining based flow cytometry (reference value: 95.9%); type: functional; conditions: read-out: Activity
[20] = Tmax in Sprague-Dawley rat at 200 mg/kg, po; type: ADME, organism-based; conditions: in vivo
Method in brief: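 SD rats, n = 3, single dose of prodrug: IV by tail vein at 10 mg/Kg, or PO at 200 mg/Kg. Plasma levels of prodrug and released active degrader followed over 0–12 h. Parameters derived by a non-compartmental model.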

B16-F10 [21] = test: Induction of apoptosis in mouse B16F10 cells assessed as early apoptotic cells at 500 nM incubated for 48 hrs by Annexin V-FITC/PI staining based flow cytometry (reference value: 3.52%); type: functional
[22] = target: T2, Protein cereblon/Cyclin-dependent kinase 6 (Mus musculus); test: Protac activity at CRBN/CDK6 in mouse B16F10 cells assessed as induction of CDK6 protein degradation at 100 nM for 6 hrsin presence of methyl 6-(7-cyclopentyl-6-(dimethylcarbamoyl)-7H-pyrrolo[2,3-d]pyrimidin-2-ylamino)nicotinate by Western blot analysis; type: cell-based; conditions: B16-F10, time 6.0 hrs
Method in brief: (§4)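 B16F10 cells pre-treated 2 h with DMSO, pomalidomide (10 μM), MG132 (20 μM) or a parent CDK ligand, then exposed to 100 nM degrader for 6 h. CDK2/4/6 protein levels read by western blot.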

A-375 [23] = test: Induction of apoptosis in human A-375 cells assessed as early apoptotic cells at 1000 nM incubated for 48 hrs by Annexin V-FITC/PI staining based flow cytometry (reference value: 2.82%); type: functional
[24] = target: T3, Protein cereblon/Cyclin-dependent kinase 4 (Mus musculus) (UniProt P30285+Q8C7D2); test: Protac activity at CRBN/CDK4 in mouse B16F10 cells assessed as induction of CDK4 protein degradation at 100 nM for 6 hrsin presence of Ribociclib by Western blot analysis; type: cell-based; conditions: B16-F10, time 6.0 hrs
T3 sequence (P30285 whole entry, looked up): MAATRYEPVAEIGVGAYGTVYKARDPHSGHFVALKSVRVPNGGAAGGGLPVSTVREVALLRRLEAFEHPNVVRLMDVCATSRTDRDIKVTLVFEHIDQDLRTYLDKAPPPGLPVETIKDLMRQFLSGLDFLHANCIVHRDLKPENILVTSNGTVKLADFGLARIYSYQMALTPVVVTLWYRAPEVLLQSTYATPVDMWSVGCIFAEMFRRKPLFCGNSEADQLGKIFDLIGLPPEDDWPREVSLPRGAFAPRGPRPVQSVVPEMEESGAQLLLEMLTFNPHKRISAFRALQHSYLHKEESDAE
T3 sequence (Q8C7D2 whole entry, looked up): as the sequence (Q8C7D2 whole entry, looked up, other chains not shown) above

B16-F10 [25] = test: Induction of apoptosis in mouse B16F10 cells assessed as viable cells at 500 nM incubated for 48 hrs by Annexin V-FITC/PI staining based flow cytometry (reference value: 95.9%); type: functional; conditions: read-out: Activity
[26] = target: T3, Protein cereblon/Cyclin-dependent kinase 4 (Mus musculus); test: Protac activity at CRBN/CDK4 in mouse B16F10 cells assessed as induction of CDK4 protein degradation at 100 nM for 6 hrsin presence of Pomalidomide by Western blot analysis; type: cell-based; conditions: B16-F10, time 6.0 hrs; method in brief: as §4
A-375 [27] = test: Induction of apoptosis in human A-375 cells assessed as necrotic cells at 250 nM incubated for 48 hrs by Annexin V-FITC/PI staining based flow cytometry (reference value: 0.602%); type: functional

With `CN(C)C(=O)c1cc2cnc(Nc3ccc(C(=O)NCCCCCCNc4cccc5c4C(=O)N(C4CCC(=O)NC4=O)C5=O)cc3)nc2n1C1CCCC1` (configuration not stated) the Activity (A-375 [1]) was 9.57%, the Activity (A-375 [2]) was 5.1% and the Activity [3] was “Active”. For the same compound, the Activity (A-375 [4]) was 0.273%, the Activity (B16-F10 [5]) was “Dose-dependent effect” and the Activity (A-375 [6]) was “Active”. The Activity (B16-F10 [7]) was “Active”, the Cmax [8] was 59.9 µg/mL and the Activity [9] was “Dose-dependent effect”. The Activity [10] was “Dose-dependent effect”, the Activity [11] was “Dose-dependent effect” and the Activity [12] was “Tde”. The Activity (B16-F10 [13]) was 1.63%, the Activity (A-375 [14]) was 67.64% and the Activity (B16-F10 [15]) was 49.54%. The viability at 1 µM (A-375 [16]) was 55.2%, the Activity [17] was “Dose-dependent effect” and the Activity (B16-F10 [18]) was 0.081%. The viability at 0.125 µM (B16-F10 [19]) was 86.1%, the Tmax [20] was 15 min and the Activity (B16-F10 [21]) was 93.6%. For the same compound, the Activity [22] was “inactive”, the Activity (A-375 [23]) was 29.3% and the Activity [24] was “inactive”. The viability at 0.5 µM (B16-F10 [25]) was 4.73%, the Activity [26] was “inactive” and the Activity (A-375 [27]) was 0.144%.
